1 compound from ChEMBL document CHEMBL1142128, “Hygromycin B inhibition of protein synthesis and ribosome biogenesis in Escherichia coli” (Antimicrob Agents Chemother, 2007) can be followed below.

Values after ≈ are worked out from the molar mass of the structure shown.

Experiment [1] has as its system Escherichia coli. Kind of experiment: Increase in 16S precursor accumulation in Escherichia coli at 75 ug/ml. The format is functional. Put shortly: (§1)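 E. coli grown in TSB across a range of hygromycin B concentrations, plus an untreated control. Total RNA was extracted from 1 ml of cells. Samples (5 µl at 200 ng/µl) were run on an Agilent Bioanalyzer RNA 6000 chip under total-RNA conditions, and RNA species were read from fluorescence electropherograms.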

For experiment [2], the system named is Escherichia coli. Kind of experiment: Effect on small RNA accumulation in Escherichia coli at 75 ug/ml. It is filed as functional. Summed up: as §1
Experiment [3] has as its system Escherichia coli. Kind of experiment: Effect on small RNA accumulation in Escherichia coli at 50 ug/ml. It is filed as functional. Summed up: as §1
The test system of experiment [4] is Escherichia coli. Kind of experiment: Effect on small RNA accumulation in Escherichia coli at 25 ug/ml. It is filed as functional. Summed up: as §1
In experiment [5] the test system is Escherichia coli. Kind of experiment: Decrease in 23S RNA accumulation in Escherichia coli at 50 ug/ml. The format is functional. Set-up: scale not given: the % may be the effect or the level left. Put shortly:
as §1

Experiment [6] relates to Escherichia coli. Kind of experiment: Decrease in 23S RNA accumulation in Escherichia coli at 75 ug/ml. It is filed as functional. The arrangement: scale not given: the % may be the effect or the level left. Put shortly:
as §1

The test system of experiment [7] is Escherichia coli. As to the kind of experiment: Effect on 16S rRNA accumulation in Escherichia coli at 50 ug/ml. The format is functional. Summed up: as §1
Experiment [8] has as its system Escherichia coli. As to the kind of experiment: Increase in 16S precursor accumulation in Escherichia coli at 100 ug/ml. It is filed as functional. Summed up: as §1
For experiment [9], the system named is Escherichia coli. Kind of experiment: Decrease in 23S RNA accumulation in Escherichia coli at 25 ug/ml. Set-up: scale not given: the % may be the effect or the level left. The format is functional. Summed up: as §1
The subject of experiment [10] is Escherichia coli. As to the kind of experiment: Reduction of growth rate in Escherichia coli at 25 ug/ml. It is filed as functional. Set-up: scale not given: the % may be the effect or the level left.
The test system of experiment [11] is Escherichia coli. As to the kind of experiment: Decrease in 23S RNA accumulation in Escherichia coli at 100 ug/ml. The format is functional. Set-up: scale not given: the % may be the effect or the level left. Put shortly: as §1
Experiment [12] concerns Escherichia coli. As to the kind of experiment: Inhibition of viable cells in Escherichia coli at 20 ug/ml. It is filed as functional. Put shortly:
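E. coli grown at 37°C in TSB with or without drug. Viable cells were counted as colonies after serial dilution. Results are given as percent decrease versus untreated control; means of two determinations.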

Experiment [13] deals with Escherichia coli. As to the kind of experiment: Increase in 16S precursor accumulation in Escherichia coli at 50 ug/ml. The format is functional. Put shortly:
as §1

Experiment [14] is described as follows: Inhibition of 30S ribosomal-subunit assembly in Escherichia coli. Summed up:
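E. coli in TSB at 37°C were labelled with [3H]uridine (1 µCi/ml, 1 µg/ml) for two doublings, with or without drug. Label was chased with uridine at 50 µg/ml final for 15 min. The 30S share of total gradient cpm was compared with control; IC50 derived; means of two.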

The subject of experiment [15] is Escherichia coli. As to the kind of experiment: Effect on 16S rRNA accumulation in Escherichia coli at 25 ug/ml. It is filed as functional. Put shortly:
as §1

For experiment [16], the system named is Escherichia coli. As to the kind of experiment: Effect on 16S rRNA accumulation in Escherichia coli at 100 ug/ml. It is filed as functional. Summed up: as §1
Experiment [17] has as its system Escherichia coli. Kind of experiment: Antimicrobial activity against Escherichia coli. It is filed as functional. Put shortly: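 Broth dilution MIC; E. coli grown at 37°C in tryptic soy broth (TSB) with and without hygromycin B.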
Experiment [18] concerns Escherichia coli. As to the kind of experiment: Inhibition of protein synthesis in Escherichia coli measured as incorporation of [35S]methionine. The format is functional, organism-based. Summed up:
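E. coli in TSB at 37°C, with or without drug, received [35S]methionine (1 µCi/ml). Samples (0.4 ml) were taken every 5 min for 15 min, precipitated with 20% TCA, collected on glass-fibre filters, washed with 10% TCA, and scintillation-counted. IC50 derived from the concentration series; means of two.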

Experiment [19] relates to Escherichia coli. As to the kind of experiment: Effect on 16S rRNA accumulation in Escherichia coli at 75 ug/ml. The format is functional. Put shortly: as §1
The subject of experiment [20] is Escherichia coli. Kind of experiment: Increase in 16S precursor accumulation in Escherichia coli at 25 ug/ml. It is filed as functional. Put shortly: as §1
Experiment [21] concerns Escherichia coli. As to the kind of experiment: Effect on small RNA accumulation in Escherichia coli at 100 ug/ml. It is filed as functional. Put shortly:
as §1

With `CN[C@H]1C[C@@H](N)[C@H](O)[C@@H](O[C@@H]2O[C@H](CO)[C@H](O)[C@H]3O[C@@]4(O[C@H]23)O[C@H]([C@H](N)CO)[C@H](O)[C@H](O)[C@H]4O)[C@@H]1O`, the Activity in the experiment on Escherichia coli [1] turned out to be 1.1%; in the experiment with Escherichia coli [2], 64.5%; with Escherichia coli [3], 62.8%; in the experiment with Escherichia coli [4] it was 59%; in the experiment on Escherichia coli [5] it was 12.5%; in the experiment with Escherichia coli [6], 12.7%. For the same compound, the Activity is listed as 10.4% in the experiment on Escherichia coli [7]; 1.2% with Escherichia coli [8]; 13.5% in the experiment on Escherichia coli [9]; 50% in the experiment on Escherichia coli [10]; 10% in the experiment on Escherichia coli [11]; 0.75% in the experiment on Escherichia coli [13]. Also, the Activity in the experiment on Escherichia coli [15] was determined as 10.4%; in the experiment with Escherichia coli [16], 4.8%; in the experiment with Escherichia coli [19] it was 7.3%; with Escherichia coli [20], 0.5%; in the experiment with Escherichia coli [21] it was 68.8%. The same compound showed an inhibition at 20 µg/mL in the experiment on Escherichia coli [12] of 50%. Further, the IC50 in [14] amounted to 65 µg/mL (≈ 123 µM); with Escherichia coli [18], 16 µg/mL (≈ 30.3 µM). The compound also registered an MIC in the experiment on Escherichia coli [17] of 150 µg/mL (≈ 284 µM).

What is called inhibition is the relative decrease from the control value, in per cent. As a reminder, the IC50 is the concentration needed to halve the response being measured. One may read the MIC as the lowest concentration that inhibits growth of the organism.
